These results are taken from ChEMBL document CHEMBL1121404, “Synthesis and study of conformationally defined enantiomers of local anesthetics and conformationally defined enantiomers of fluorescent dyes designed to label electrically excitable membranes” (1980).

Test [1] relates to Majidae. Description: The compound was tested for optical responses recorded from spider crab walking leg nerve bundles upon staining. The format is functional. In outline: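 Nerve bundles stained 30 min in Tris-buffered artificial sea water (pH 8) with 25-50 nM dye, poorly soluble dyes first dissolved in 0.1 mL 95% EtOH per 100 mL; excitation with 365 ± 10 nm light from xenon-mercury lamp; time-averaged fluorescence recorded with extracellular compound action potential; ΔI/I (excitation-linked change over resting intensity); mean ± SE of 2-8 experiments.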

Test [2] concerns Majidae. The experiment in a line: The compound was tested for its ability to block the excitability of spider crab walking leg nerve bundles, the peak action potential amplitude, upon washing in physiological saline for 20 minutes. The format is functional, organism-based. In short, it runs like this: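 Spider crab (Libinia emarginata) nerve bundles exposed to 1 mM compound in bath for 20 min, then washed 20 min in physiological saline (pH 8.0); stimulation with 0.4-ms threshold pulses at 18-20 °C; value is percent recovery of peak compound action potential amplitude relative to control; mean ± SE of 4-6 experiments.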

Test [3] concerns Majidae. The experiment in a line: The compound was tested for its ability to block the excitability of spider crab walking leg nerve bundles, peak action potential amplitude, recorded by a pair of external Ag-AgCl electrodes. The format is functional. In short, it runs like this:
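Libinia emarginata claw/walking-leg nerve bundles; compound applied in external bath at 1 mM for 20 min in physiological saline (416 mM NaCl, 10 mM KCl, 11 mM CaCl2, 55 mM MgCl2, 2.5 mM NaHCO3, pH 8.0); 0.4-ms threshold pulses; 18-20 °C; % decrease in peak compound action potential amplitude via external Ag-AgCl electrodes; mean ± SE of 4-6 experiments.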

`CN(C)c1cccc2c(S(=O)(=O)N[C@H](CO)Cc3ccccc3)cccc12`: in the test with Majidae [1], the Delta I/I is 0.00018.

`CN(C)c1cccc2c(C(=O)N[C@H](CO)Cc3ccccc3)cccc12` displayed a Delta I/I in the test on Majidae [1] of 0.00024.

Compound `C[C@@H](Cc1ccc(N)cc1)N(C)C` gave a Recovery in the test on Majidae [2] of 100%. The Decrease in the test on Majidae [3] stood at 33%.

As to `C[C@H](Cc1ccccc1)NC(=O)c1cccc2c(N(C)C)cccc12`, the Delta I/I in the test with Majidae [1] was found to be 0.00035.

Regarding `C[C@@H](Cc1ccccc1)NS(=O)(=O)c1cccc2c(N(C)C)cccc12`, in the test with Majidae [1], the Delta I/I amounted to 7e-05.

Compound `C[C@H](Cc1ccc(N)cc1)N(C)C` had a Recovery with Majidae [2] of 100%. Further, the Decrease with Majidae [3] was 28%.

Regarding `CN(C)c1cccc2c(C(=O)N[C@@H](CO)Cc3ccccc3)cccc12`, the Delta I/I in the test on Majidae [1] was 0.00025.

In the case of `C[C@H](Cc1ccccc1)NS(=O)(=O)c1cccc2c(N(C)C)cccc12`, the Delta I/I in the test on Majidae [1] is 8.5e-05.

`C[C@@H](Cc1ccccc1)NC(=O)c1cccc2c(N(C)C)cccc12` gave a Delta I/I in the test with Majidae [1] of 0.00038.

In turn, `CN(C)c1cccc2c(S(=O)(=O)N[C@@H](CO)Cc3ccccc3)cccc12` returned a Delta I/I in the test on Majidae [1] of 0.00015.

In the test with Majidae [2], `C[C@H](Cc1ccc([N+](=O)[O-])cc1)N(C)C` returned a Recovery of 46%. The same compound gave a Decrease with Majidae [3] of 93%.

Regarding `C[C@@H](Cc1ccc([N+](=O)[O-])cc1)N(C)C`, in the test on Majidae [2], the Recovery is 35%. In the test on Majidae [3], this compound displayed a Decrease of 84%.
